ChEMBL document CHEMBL1921735, “Antibacterial optimization of 4-aminothiazolyl analogues of the natural product GE2270 A: identification of the cycloalkylcarboxylic acids” (J Med Chem, 2011)
≈ marks a conversion by molar mass, not a printed value. Calls of active or inactive are those of the source.

Legend:
Staphylococcus aureus [1] = experiment: Antibacterial activity against methicillin-resistant Staphylococcus aureus isolate A4.018 by CLSI M07-A8 method; type: functional
Staphylococcus aureus [2] = experiment: Antibacterial activity against GE2270-A-resistant Staphylococcus aureus harboring tufA G258D mutant gene by CLSI M07-A8 method; type: functional
Streptococcus pneumoniae = experiment: Antibacterial activity against Streptococcus pneumoniae by CLSI M07-A8 method; type: functional, organism-based
In short: (§1)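 Broth microdilution MIC run per CLSI M07-A8 (2009).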

Enterococcus faecium = experiment: Antibacterial activity against Enterococcus faecium 7130724 by CLSI M07-A8 method; type: functional; in short: as §1
Enterococcus faecalis = experiment: Antibacterial activity against Enterococcus faecalis ATCC 29212 by CLSI M07-A8 method; type: functional; in short: as §1
Streptococcus pyogenes = experiment: Antibacterial activity against Streptococcus pyogenes ATCC BAA-595 by CLSI M07-A8 method; type: functional; in short: as §1
Staphylococcus aureus [3] = experiment: Antibacterial activity against Staphylococcus aureus ATCC 49951 infected in CD1 mouse assessed as protection against bacterial infection administered 5 hrs post infection measured on day 5; type: functional
In short: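 Mouse lethal systemic infection: ip injection of 1 × 10^8 cfu/mouse (10−100× minimal lethal dose), E. faecalis in 50% sterile rat fecal extract, S. aureus in 0.9% NaCl. Therapy by tail-vein bolus at several doses, six mice per group. Started immediately for E. faecalis; at 1 and 5 h post-inoculation for S. aureus.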

| SMILES | MIC (Staphylococcus aureus [1]) [µg/mL] | Activity (Staphylococcus aureus [2]) | Activity (Streptococcus pneumoniae) | MIC (Enterococcus faecium) [µg/mL] | MIC (Enterococcus faecalis) [µg/mL] | MIC (Streptococcus pyogenes) [µg/mL] | MIC (Staphylococcus aureus [2]) [µg/mL] | ED50 (Staphylococcus aureus [3]) [mg/kg] |
| --- | --- | --- | --- | --- | --- | --- | --- | --- |
| CNC(=O)C[C@@H]1NC(=O)c2csc(n2)-c2ccc(-c3nc(NC(=O)NCCCC(=O)O)cs3)nc2-c2csc(n2)-c2csc(n2)[C@H]([C@@H](O)c2ccccc2)NC(=O)CNC(=O)c2nc(sc2COC)[C@H](C(C)C)NC(=O)c2nc1sc2C | 1 (≈ 0.816 µM) | inactive | Active | 4 (≈ 3.26 µM) | 1 (≈ 0.816 µM) | 16 (≈ 13.1 µM) |  |  |
| CNC(=O)C[C@@H]1NC(=O)c2csc(n2)-c2ccc(-c3nc(NS(C)(=O)=O)cs3)nc2-c2csc(n2)-c2csc(n2)[C@H]([C@@H](O)c2ccccc2)NC(=O)CNC(=O)c2nc(sc2COC)[C@H](C(C)C)NC(=O)c2nc1sc2C | 2 (≈ 1.7 µM) |  | Active | 4 (≈ 3.41 µM) | 2 (≈ 1.7 µM) | > 32 | > 32 |  |
| CNC(=O)C[C@@H]1NC(=O)c2csc(n2)-c2ccc(-c3nc(NS(N)(=O)=O)cs3)nc2-c2csc(n2)-c2csc(n2)[C@H]([C@@H](O)c2ccccc2)NC(=O)CNC(=O)c2nc(sc2COC)[C@H](C(C)C)NC(=O)c2nc1sc2C | 4 (≈ 3.4 µM) |  | Active | 4 (≈ 3.4 µM) | 2 (≈ 1.7 µM) | > 32 | > 32 |  |
| CNC(=O)C[C@@H]1NC(=O)c2csc(n2)-c2ccc(-c3nc(NC(=O)CCC(=O)O)cs3)nc2-c2csc(n2)-c2csc(n2)[C@H]([C@@H](O)c2ccccc2)NC(=O)CNC(=O)c2nc(sc2COC)[C@H](C(C)C)NC(=O)c2nc1sc2C | 0.25 (≈ 0.209 µM) | inactive | Active | 0.5 (≈ 0.418 µM) | 0.25 (≈ 0.209 µM) | 4 (≈ 3.34 µM) |  |  |
| CNC(=O)C[C@@H]1NC(=O)c2csc(n2)-c2ccc(-c3nc(NC(C)=O)cs3)nc2-c2csc(n2)-c2csc(n2)[C@H]([C@@H](O)c2ccccc2)NC(=O)CNC(=O)c2nc(sc2COC)[C@H](C(C)C)NC(=O)c2nc1sc2C | 2 (≈ 1.76 µM) |  | Active | 1 (≈ 0.878 µM) | 1 (≈ 0.878 µM) | > 32 | > 32 |  |
| CNC(=O)C[C@@H]1NC(=O)c2csc(n2)-c2ccc(-c3nc(NC(=O)OCCN)cs3)nc2-c2csc(n2)-c2csc(n2)[C@H]([C@@H](O)c2ccccc2)NC(=O)CNC(=O)c2nc(sc2COC)[C@H](C(C)C)NC(=O)c2nc1sc2C | 1 (≈ 0.845 µM) | inactive | Active | 1 (≈ 0.845 µM) | 1 (≈ 0.845 µM) | 16 (≈ 13.5 µM) |  |  |
| CNC(=O)C[C@@H]1NC(=O)c2csc(n2)-c2ccc(-c3nc(NC(=O)OCCCCN)cs3)nc2-c2csc(n2)-c2csc(n2)[C@H]([C@@H](O)c2ccccc2)NC(=O)CNC(=O)c2nc(sc2COC)[C@H](C(C)C)NC(=O)c2nc1sc2C | 1 (≈ 0.825 µM) | inactive | Active | 1 (≈ 0.825 µM) | 0.5 (≈ 0.413 µM) | 8 (≈ 6.6 µM) |  | 6.48 |
| CNC(=O)C[C@@H]1NC(=O)c2csc(n2)-c2ccc(-c3nc(NC(=O)COCC(=O)O)cs3)nc2-c2csc(n2)-c2csc(n2)[C@H]([C@@H](O)c2ccccc2)NC(=O)CNC(=O)c2nc(sc2COC)[C@H](C(C)C)NC(=O)c2nc1sc2C | 0.5 (≈ 0.412 µM) | inactive | Active | 2 (≈ 1.65 µM) | 0.5 (≈ 0.412 µM) | 4 (≈ 3.3 µM) |  |  |
| CNC(=O)C[C@@H]1NC(=O)c2csc(n2)-c2ccc(-c3nc(NC(=O)CC[C@H](N)C(=O)O)cs3)nc2-c2csc(n2)-c2csc(n2)[C@H]([C@@H](O)c2ccccc2)NC(=O)CNC(=O)c2nc(sc2COC)[C@H](C(C)C)NC(=O)c2nc1sc2C | > 32 | inactive | Active | > 32 | > 32 | > 32 |  |  |
| CNC(=O)C[C@@H]1NC(=O)c2csc(n2)-c2ccc(-c3nc(NC(=O)/C=C\C(=O)O)cs3)nc2-c2csc(n2)-c2csc(n2)[C@H]([C@@H](O)c2ccccc2)NC(=O)CNC(=O)c2nc(sc2COC)[C@H](C(C)C)NC(=O)c2nc1sc2C | 1 (≈ 0.837 µM) | inactive | Active | 2 (≈ 1.67 µM) | 1 (≈ 0.837 µM) | 16 (≈ 13.4 µM) |  |  |
| CNC(=O)C[C@@H]1NC(=O)c2csc(n2)-c2ccc(-c3nc(-n4cnc(C(=O)O)c4)cs3)nc2-c2csc(n2)-c2csc(n2)[C@H]([C@@H](O)c2ccccc2)NC(=O)CNC(=O)c2nc(sc2COC)[C@H](C(C)C)NC(=O)c2nc1sc2C | 4 (≈ 3.36 µM) |  | Active | > 32 | 4 (≈ 3.36 µM) | > 32 | > 32 |  |
| CNC(=O)C[C@@H]1NC(=O)c2csc(n2)-c2ccc(-c3nc(NC(=O)OCC(C)(C)N)cs3)nc2-c2csc(n2)-c2csc(n2)[C@H]([C@@H](O)c2ccccc2)NC(=O)CNC(=O)c2nc(sc2COC)[C@H](C(C)C)NC(=O)c2nc1sc2C | 2 (≈ 1.65 µM) | inactive | Active | 1 (≈ 0.825 µM) | 1 (≈ 0.825 µM) | 8 (≈ 6.6 µM) |  |  |
| CNC(=O)C[C@@H]1NC(=O)c2csc(n2)-c2ccc(-c3nc(NC(=O)OC4CC(C)(C)NC(C)(C)C4)cs3)nc2-c2csc(n2)-c2csc(n2)[C@H]([C@@H](O)c2ccccc2)NC(=O)CNC(=O)c2nc(sc2COC)[C@H](C(C)C)NC(=O)c2nc1sc2C | 1 (≈ 0.781 µM) | inactive | Active | 0.5 (≈ 0.391 µM) | 1 (≈ 0.781 µM) | 8 (≈ 6.25 µM) |  |  |
| CNC(=O)C[C@@H]1NC(=O)c2csc(n2)-c2ccc(-c3nc(NC(=O)OCCCN)cs3)nc2-c2csc(n2)-c2csc(n2)[C@H]([C@@H](O)c2ccccc2)NC(=O)CNC(=O)c2nc(sc2COC)[C@H](C(C)C)NC(=O)c2nc1sc2C | 1 (≈ 0.835 µM) | inactive | Active | 1 (≈ 0.835 µM) | 1 (≈ 0.835 µM) | 16 (≈ 13.4 µM) |  |  |
| CNC(=O)C[C@@H]1NC(=O)c2csc(n2)-c2ccc(-c3nc(NC(=O)CC[C@@H](C)C(=O)O)cs3)nc2-c2csc(n2)-c2csc(n2)[C@H]([C@@H](O)c2ccccc2)NC(=O)CNC(=O)c2nc(sc2COC)[C@H](C(C)C)NC(=O)c2nc1sc2C | 0.25 (≈ 0.204 µM) | inactive | Active | 0.25 (≈ 0.204 µM) | 0.125 (≈ 0.102 µM) | 4 (≈ 3.27 µM) |  |  |
| CNC(=O)C[C@@H]1NC(=O)c2csc(n2)-c2ccc(-c3nc(NC(=O)OCCCCCN)cs3)nc2-c2csc(n2)-c2csc(n2)[C@H]([C@@H](O)c2ccccc2)NC(=O)CNC(=O)c2nc(sc2COC)[C@H](C(C)C)NC(=O)c2nc1sc2C | 1 (≈ 0.816 µM) | inactive | Active | 0.5 (≈ 0.408 µM) | 0.5 (≈ 0.408 µM) | 8 (≈ 6.53 µM) |  |  |
| CNC(=O)C[C@@H]1NC(=O)c2csc(n2)-c2ccc(-c3nc(NC(=O)CCCC(=O)O)cs3)nc2-c2csc(n2)-c2csc(n2)[C@H]([C@@H](O)c2ccccc2)NC(=O)CNC(=O)c2nc(sc2COC)[C@H](C(C)C)NC(=O)c2nc1sc2C | 0.25 (≈ 0.207 µM) | inactive | Active | 0.5 (≈ 0.413 µM) | 0.25 (≈ 0.207 µM) | 8 (≈ 6.61 µM) |  |  |
| CNC(=O)C[C@@H]1NC(=O)c2csc(n2)-c2ccc(-c3nc(NC(=O)OC(C)(C)C)cs3)nc2-c2csc(n2)-c2csc(n2)[C@H]([C@@H](O)c2ccccc2)NC(=O)CNC(=O)c2nc(sc2COC)[C@H](C(C)C)NC(=O)c2nc1sc2C | > 128 |  | Active | > 128 | > 128 | > 128 | > 32 |  |
| CNC(=O)C[C@@H]1NC(=O)c2csc(n2)-c2ccc(-c3nc(NC(=O)C(C)(C)CCCC(C)(C)C(=O)O)cs3)nc2-c2csc(n2)-c2csc(n2)[C@H]([C@@H](O)c2ccccc2)NC(=O)CNC(=O)c2nc(sc2COC)[C@H](C(C)C)NC(=O)c2nc1sc2C | 4 (≈ 3.09 µM) | inactive | Active | 1 (≈ 0.772 µM) | 1 (≈ 0.772 µM) | > 32 |  |  |
